Drawing on ChEMBL document CHEMBL1240491, “In vitro anticancer screening and radiosensitizing evaluation of some new quinolines and pyrimido[4,5-b]quinolines bearing a sulfonamide moiety” (Eur J Med Chem, 2010), this text covers Activity and IC50 for 21 compounds.

For assay [1], the system named is MCF7. The assay is described as follows: Anticancer activity against 8 Gy irradiated human MCF7 cells assessed as survival fraction at 50 uM after 48 hrs by SRB assay. The assay is classed as functional. The gist of the method:
(§1)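 MCF7 cells seeded at 10⁴ cells/well for 24 h, then given test compound (DMSO solution; 10, 25, 50 or 100 in the concentration series) plus a single 8 Gy γ-irradiation. Incubated 48 h, 37 °C, 5% CO₂. SRB readout: fix, stain 30 min with 0.4% SRB in 1% acetic acid, wash, solubilize in Tris-EDTA, read on ELISA reader. Surviving fraction is the mean of three values ± SE.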
(In general: The SRB assay estimates cell density from bound dye.)

The test system of assay [2] is MCF7. The assay is described as follows: Anticancer activity against human MCF7 cells assessed as survival fraction at 50 uM after 48 hrs by SRB assay. The assay is classed as functional. A digest of the protocol: (§2)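 Unirradiated MCF7 monolayers attached for 24 h after plating at 10⁴ cells/well, then exposed to a range of compound concentrations (dissolved in DMSO) with replicate wells per concentration. Incubated 48 h at 37 °C under 5% CO₂. Sulforhodamine B assay: fixation, 30 min 0.4% SRB/1% acetic acid, four acid washes, Tris-EDTA elution, colorimetric reading. Surviving fraction given as mean ± standard error.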

For assay [3], the system named is MCF7. The assay is described as follows: Anticancer activity against human MCF7 cells assessed as survival fraction at 100 uM after 48 hrs by SRB assay. The assay is classed as functional. The gist of the method:
as §2

In assay [4] the test system is MCF7. The assay is described as follows: Anticancer activity against 8 Gy irradiated human MCF7 cells assessed as survival fraction after 48 hrs by SRB assay. The assay is classed as functional, cell-based. The settings on record: MCF7, light or radiation study. The gist of the method: as §1
In assay [5] the test system is MCF7. The assay is described as follows: Anticancer activity against 8 Gy irradiated human MCF7 cells assessed as survival fraction at 25 uM after 48 hrs by SRB assay. The assay is classed as functional. A digest of the protocol:
as §1

The subject of assay [6] is MCF7. The assay is described as follows: Anticancer activity against human MCF7 cells assessed as survival fraction at 25 uM after 48 hrs by SRB assay. It counts as functional. The gist of the method:
as §2

Assay [7] relates to MCF7. The assay is described as follows: Anticancer activity against 8 Gy irradiated human MCF7 cells assessed as survival fraction at 100 uM after 48 hrs by SRB assay. The assay is classed as functional. The gist of the method:
as §1

The subject of assay [8] is MCF7. The assay is described as follows: Anticancer activity against 8 Gy irradiated human MCF7 cells assessed as survival fraction at 10 uM after 48 hrs by SRB assay. The assay is classed as functional. The gist of the method:
as §1

Assay [9] relates to MCF7. The assay is described as follows: Anticancer activity against human MCF7 cells assessed as survival fraction at 10 uM after 48 hrs by SRB assay. The assay is classed as functional. The gist of the method: as §2
For assay [10], the system named is MCF7. The assay is described as follows: Anticancer activity against human MCF7 cells assessed as survival fraction after 48 hrs by SRB assay. Particulars: MCF7, 48 h. The assay is classed as functional, cell-based. A digest of the protocol: as §2

Where only a bound is given, the exact number is not on record here.

For orientation: IC50 means the concentration that inhibits the measured activity by half. In the case of `CC(=O)NC1=C(C#N)C(c2ccc(Cl)cc2)C2=C(CC(C)(C)CC2=O)N1c1ccc(S(N)(=O)=O)cc1` (stereo not drawn), the Activity came out at 0.31 in assay [1]; 0.446 in assay [2]; 0.324 in [3]; 0.503 in assay [5]; 0.779 in assay [6]; 0.137 in assay [7]. For the same compound, the Activity is 0.427 in assay [8] and 0.948 in [9]. The IC50 in [4] was 33.1 µM; in [10], 64.5 µM.
With `CC1(C)CC(=O)C2=C(C1)N(c1ccc(S(N)(=O)=O)cc1)c1nc[nH]c(=O)c1C2c1ccc(Cl)cc1` (stereo not drawn), the Activity in assay [2] was determined as 0.499; in assay [3] it was 0.468; in assay [6] it was 0.676; in assay [9], 0.891. Also, in [10], the IC50 came out at 76.8 µM.
In the same order, the values of `CC1(C)CC(=O)C2=C(C1)N(c1ccc(S(N)(=O)=O)cc1)c1nc(CCl)[nH]c(=O)c1C2c1ccc(Cl)cc1` (stereo not drawn) are 0.731, 0.625, 0.775, 0.914 and more than 100 µM.
Regarding `CCOC(=O)Cn1cnc2c(c1=O)C(c1ccc(Cl)cc1)C1=C(CC(C)(C)CC1=O)N2c1ccc(S(N)(=O)=O)cc1` (stereo not drawn), the Activity in assay [2] came out at 0.653; in assay [3], 0.563; in assay [6], 0.88; in assay [9] it was 0.954. For the same compound, in assay [10], the concentration for half-maximal inhibition (IC50) is more than 100 µM.
In the same order, the values of `CC(=O)N(C(C)=O)C1=C(C#N)C(c2ccc(Cl)cc2)C2=C(CC(C)(C)CC2=O)N1c1ccc(S(N)(=O)=O)cc1` (stereo not drawn) are 0.504, 0.414, 0.773, 0.895 and 72.1 µM.
The like results for `Cc1nc2c(c(=O)[nH]1)C(c1ccc(Cl)cc1)C1=C(CC(C)(C)CC1=O)N2c1ccc(S(N)(=O)=O)cc1` (stereo not drawn) were, in that order, 0.45, 0.557, 0.721, 0.976 and 85.9 µM.
Consider `CC1(C)CC(=O)C2=C(C1)N(c1ccc(S(N)(=O)=O)cc1)C(N)=C(C#N)C2c1ccc(Cl)cc1` (stereo not drawn), for which the Activity in assay [2] was found to be 0.429; in assay [3] it was 0.484; in assay [6] it was 0.612; in assay [9], 0.915. Moreover, the IC50 in assay [10] is 72.9 µM.
With `CC1(C)CC(=O)C2=C(C1)N(c1ccc(S(N)(=O)=O)cc1)C(N)=C(C(N)=O)C2c1ccc(Cl)cc1` (stereo not drawn), the Activity stood at 0.281 in assay [1]; 0.445 in [2]; 0.452 in assay [3]; 0.517 in assay [5]; 0.662 in assay [6]; 0.282 in [7]. For the same compound, the Activity in assay [8] is 0.653; in assay [9], 0.922. For the same compound, the IC50 stood at 44.4 µM in assay [4] and 71.9 µM in [10].
Turning to `CC1(C)CC(=O)C2=C(C1)N(c1ccc(S(N)(=O)=O)cc1)c1ncnc(Cl)c1C2c1ccc(Cl)cc1` (stereo not drawn), the Activity in assay [2] amounted to 0.476; in assay [3], 0.546; in assay [6], 0.696; in assay [9], 0.843. Further, in assay [10], the IC50 worked out at 86.5 µM.
Consider `CC1(C)CC(=O)C2=C(C1)N(c1ccc(S(N)(=O)=O)cc1)c1nc[nH]c(=S)c1C2c1ccc(Cl)cc1` (stereo not drawn), for which the Activity in assay [2] came to 0.884; in assay [3], 0.814; in assay [6], 0.91; in [9], 0.927. In addition, in [10], the IC50 was more than 100 µM.
Turning to `CC1(C)CC(=O)C2=C(C1)N(c1ccc(S(N)(=O)=O)cc1)c1ncnc(N=C=S)c1C2c1ccc(Cl)cc1` (stereo not drawn), the Activity was 0.419 in assay [2], 0.515 in assay [3], 0.721 in assay [6] and 0.972 in [9]. In assay [10], the half-inhibitory concentration (IC50) was determined as 79.6 µM.
The like results for `CC1(C)CC(=O)C2=C(C1)N(c1ccc(S(N)(=O)=O)cc1)C(NC(=O)CCl)=C(C#N)C2c1ccc(Cl)cc1` (stereo not drawn) were, in that order, 0.523, 0.502, 0.736, 0.986 and 84.3 µM.
With `CC1(C)CC(=O)C2=C(C1)N(c1ccc(S(N)(=O)=O)cc1)C(N)=C(C1=NCCN1)C2c1ccc(Cl)cc1` (stereo not drawn), the Activity in [2] worked out at 0.568; in assay [3] it was 0.621; in assay [6], 0.763; in assay [9], 0.939. The concentration for half-maximal inhibition (IC50) in assay [10] is more than 100 µM.
On to `CC1(C)CC(=O)C2=C(C1)N(c1ccc(S(N)(=O)=O)cc1)c1nc(CC#N)[nH]c(=O)c1C2c1ccc(Cl)cc1` (stereo not drawn), for which the Activity in assay [2] stood at 0.774; in [3], 0.525; in assay [6] it was 0.901; in assay [9], 0.971. In assay [10], the IC50 is more than 100 µM.
The like results for `CC1(C)CC(=O)C2=C(C1)N(c1ccc(S(N)(=O)=O)cc1)c1ncnc(NN)c1C2c1ccc(Cl)cc1` (stereo not drawn) were, in that order, 0.672, 0.358, 0.788, 0.94 and 76 µM.
In the same order, the values of `CCO/C=N/C1=C(C#N)C(c2ccc(Cl)cc2)C2=C(CC(C)(C)CC2=O)N1c1ccc(S(N)(=O)=O)cc1` (stereo not drawn) are 0.498, 0.607, 0.551, 0.803 and 97.2 µM.
Take `CC1(C)CC(=O)C2=C(C1)N(c1ccc(S(N)(=O)=O)cc1)c1ncnc(N)c1C2c1ccc(Cl)cc1` (stereo not drawn): the Activity in assay [2] amounted to 0.495; in [3] it was 0.602; in [6], 0.612; in assay [9] it was 0.886. In assay [10], the IC50 worked out at 96.6 µM.
The like results for `CC1(C)CC(=O)C2=C(C1)N(c1ccc(S(N)(=O)=O)cc1)C(N1C(=O)CCC1=O)=C(C#N)C2c1ccc(Cl)cc1` (stereo not drawn) were, in that order, 0.584, 0.549, 0.813, 0.93 and 95.2 µM.
Consider `CC(=O)CC(=O)NC1=C(C#N)C(c2ccc(Cl)cc2)C2=C(CC(C)(C)CC2=O)N1c1ccc(S(N)(=O)=O)cc1` (stereo not drawn), for which the Activity in assay [2] is reported as 0.648; in [3], 0.549; in assay [6], 0.82; in assay [9], 0.897. Besides, in [10], the IC50 is more than 100 µM.
The like results for `CCNC(=S)NC1=C(C#N)C(c2ccc(Cl)cc2)C2=C(CC(C)(C)CC2=O)N1c1ccc(S(N)(=O)=O)cc1` (stereo not drawn) were, in that order, 0.594, 0.561, 0.837, 0.916 and 99.6 µM.
`COc1cccc2c1C(=O)c1c(O)c3c(c(O)c1C2=O)C[C@@](O)(C(=O)CO)C[C@@H]3O[C@H]1C[C@H](N)[C@H](O)[C@H](C)O1` [DOXORUBICIN]: the figures for the Activity in assay [2], in assay [3] and in [9] were 0.461, 0.494 and 0.721, respectively.
